{"source": "ChEMBL document CHEMBL4145586", "about": "“Hinduchelins A-D, Noncytotoxic Catechol Derivatives from Streptoalloteichus hindustanus” (J Nat Prod, 2018)", "key": {"[1]": {"system": "A549", "assay": "Cytotoxicity against human A549 cells assessed as effect on cell viability at 50 uM after 48 hrs by MTT assay", "assay_type": "cell-based", "details": "a549, 48 h"}, "[2]": {"system": "SMMC-7721", "assay": "Cytotoxicity against human SMMC7721 cells assessed as effect on cell viability at 50 uM after 48 hrs by MTT assay", "assay_type": "cell-based", "details": "smmc-7721, 48 h"}, "[3]": {"system": "SW480", "assay": "Cytotoxicity against human SW480 cells assessed as effect on cell viability at 50 uM after 48 hrs by MTT assay", "assay_type": "cell-based", "details": "sw480, 48 h"}, "[4]": {"system": "MCF7", "assay": "Cytotoxicity against human MCF7 cells assessed as effect on cell viability at 50 uM after 48 hrs by MTT assay", "assay_type": "cell-based", "details": "mcf7, 48 h"}, "[5]": {"system": "HL-60", "assay": "Cytotoxicity against human HL60 cells assessed as effect on cell viability at 50 uM after 48 hrs by MTT assay", "assay_type": "cell-based", "details": "hl-60, 48 h"}, "[6]": {"assay": "Metal chelating activity assessed as iron-compound complex formation by measuring increase in pyoverdine production in Pseudomonas aeruginosa PAO1 at 50 uM by fluorescence assay", "in_short": "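PAO1 grown overnight in LB broth at 37 °C with shaking, then diluted to OD600 0.02 in ABTGC medium. Pyoverdine fluorescence was read on a plate reader, normalized to OD600 and reported as relative fluorescence units.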"}}, "note": "The source made the active and inactive calls. The rule behind the calls is not given here.", "data": [{"smiles": "COc1cccc(-c2nc(C(=O)NCCc3ccccc3O)c(C)o2)c1O", "values": [{"measurement": "Activity", "setting": "[1]", "value": "Non-Toxic"}, {"measurement": "Activity", "setting": "[2]", "value": "Non-Toxic"}, {"measurement": "Activity", "setting": "[3]", "value": "Non-Toxic"}, {"measurement": "Activity", "setting": "[4]", "value": "Non-Toxic"}, {"measurement": "Activity", "setting": "[5]", "value": "Non-Toxic"}]}, {"smiles": "COc1cccc(-c2nc(C(=O)NCCc3ccccc3O)c(C)o2)c1OC", "values": [{"measurement": "Activity", "setting": "[1]", "value": "Non-Toxic"}, {"measurement": "Activity", "setting": "[2]", "value": "Non-Toxic"}, {"measurement": "Activity", "setting": "[3]", "value": "Non-Toxic"}, {"measurement": "Activity", "setting": "[4]", "value": "Non-Toxic"}, {"measurement": "Activity", "setting": "[5]", "value": "Non-Toxic"}]}, {"smiles": "COc1cccc(-c2nc(C(=O)NC[C@@H](O)c3ccccc3)c(C)o2)c1OC", "values": [{"measurement": "Activity", "setting": "[1]", "value": "Non-Toxic"}, {"measurement": "Activity", "setting": "[2]", "value": "Non-Toxic"}, {"measurement": "Activity", "setting": "[3]", "value": "Non-Toxic"}, {"measurement": "Activity", "setting": "[4]", "value": "Non-Toxic"}, {"measurement": "Activity", "setting": "[5]", "value": "Non-Toxic"}]}, {"smiles": "COc1cccc(-c2nc(C(=O)NCCc3ccccc3)c(C)o2)c1O", "values": [{"measurement": "Activity", "setting": "[6]", "value": "Active"}, {"measurement": "Activity", "setting": "[1]", "value": "Non-Toxic"}, {"measurement": "Activity", "setting": "[2]", "value": "Non-Toxic"}, {"measurement": "Activity", "setting": "[3]", "value": "Non-Toxic"}, {"measurement": "Activity", "setting": "[4]", "value": "Non-Toxic"}, {"measurement": "Activity", "setting": "[5]", "value": "Non-Toxic"}]}]}
